Measurements taken from ChEMBL document CHEMBL4118021, “Studies of TAK1-centered polypharmacology with novel covalent TAK1 inhibitors” (Bioorg Med Chem, 2017).
One block for each compound: values may come before it. Activity calls are given as the source filed them. The calls are words filed in the database; no cut-off is given here.

Legend:
Format in all cases: cell-based
[1] = target: ATP-dependent 6-phosphofructokinase, liver type (Homo sapiens) (UniProt P17858); assay: Binding affinity to PFKL in human NCI-H23 cells at 1 uM by mass spectrometry based pull down assay
[2] = target: Glutamate--cysteine ligase catalytic subunit (Homo sapiens) (UniProt P48506); assay: Binding affinity to GCLC in human NCI-H358 cells at 1 uM by mass spectrometry based pull down assay
[3] = target: Interleukin-1 receptor-associated kinase 1 (Homo sapiens) (UniProt P51617); assay: Binding affinity to IRAK1 in human NCI-H23 cells at 1 uM by mass spectrometry based pull down assay
[4] = target: F-actin-capping protein subunit alpha-1 (Homo sapiens) (UniProt P52907); assay: Binding affinity to CAPZA1 in human NCI-H358 cells at 1 uM by mass spectrometry based pull down assay
[5] = target: TBC1 domain family member 15 (Homo sapiens) (UniProt Q8TC07); assay: Binding affinity to TBC1D15 in human NCI-H23 cells at 1 uM by mass spectrometry based pull down assay
[6] = target: Far upstream element-binding protein 1 (Homo sapiens) (UniProt Q96AE4); assay: Binding affinity to FUBP1 in human NCI-H23 cells at 1 uM by mass spectrometry based pull down assay
[7] = target: Protein diaphanous homolog 1 (Homo sapiens) (UniProt O60610); assay: Binding affinity to DIAPH1 in human NCI-H358 cells at 1 uM by mass spectrometry based pull down assay
[8] = target: Kinesin-like protein KIF1A (Homo sapiens) (UniProt Q12756); assay: Binding affinity to KIF1A in human NCI-H23 cells at 1 uM by mass spectrometry based pull down assay
[9] = target: DNA mismatch repair protein Msh2 (Homo sapiens) (UniProt P43246); assay: Binding affinity to MSH2 in human NCI-H23 cells at 1 uM by mass spectrometry based pull down assay
[10] = target: Epithelial splicing regulatory protein 1 (Homo sapiens) (UniProt Q6NXG1); assay: Binding affinity to ESRP1 in human NCI-H358 cells at 1 uM by mass spectrometry based pull down assay
[11] = target: Lysophosphatidylcholine acyltransferase 1 (Homo sapiens) (UniProt Q8NF37); assay: Binding affinity to LPCAT1 in human NCI-H358 cells at 1 uM by mass spectrometry based pull down assay
[12] = target: 80S Ribosome (Homo sapiens) (UniProt P08865+P42677+P62753+P15880+P23396+P61247+P62701+P22090+P46782+P62081+P62241+P46781+P46783+P62280+P25398+P62277+P62263+P62841+P62244+P62249+P08708+P62269+P39019+P60866+P63220+P62266+P62847+P62851+P62854+P62979+P62857+P62273+P62861+P39023+P36578+P46777+Q02878+P18124+P62424+P62917+P32969+P27635+P62906+P62913+P30050+P26373+P40429+P50914+P61313+P18621+Q07020+Q02543+P84098+P46778+P35268+P62829+P62750+P83731+P61254+P61353+P46776+P46779+P47914+P62888+P62899+P62910+P49207+P42766+P18077+Q9Y3U8+P83881+P61927+P61513+P63173+P62891+P62945+P05388+P05386); assay: Binding affinity to RPL5 in human NCI-H358 cells at 1 uM by mass spectrometry based pull down assay
[13] = target: Glycogen phosphorylase, brain form (Homo sapiens) (UniProt P11216); assay: Binding affinity to PYGB in human NCI-H358 cells at 1 uM by mass spectrometry based pull down assay
[14] = target: Actin-related protein 3 (Homo sapiens) (UniProt P61158); assay: Binding affinity to ACTR3 in human NCI-H23 cells at 1 uM by mass spectrometry based pull down assay
Procedure, shortened: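 NCI-H23 or NCI-H358 cells were grown and lysed. Lysates were incubated overnight at 4 °C with 1 μM biotinylated covalent probe or DMSO, then pulled down on streptavidin beads. Proteins were run on polyacrylamide gels and stained with Coomassie. Bands were excised, digested and identified by mass spectrometry.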

[15] = target: Protein arginine N-methyltransferase 5 (Homo sapiens) (UniProt O14744); assay: Binding affinity to PRMT5 in human NCI-H23 cells at 1 uM by mass spectrometry based pull down assay
[16] = target: Bifunctional glutamate/proline--tRNA ligase (Homo sapiens) (UniProt P07814); assay: Binding affinity to EPRS in human NCI-H23 cells at 1 uM by mass spectrometry based pull down assay
[17] = target: Ribosomal protein S6 kinase alpha-1 (Homo sapiens) (UniProt Q15418); assay: Binding affinity to RPS6KA1 in human NCI-H23 cells at 1 uM by mass spectrometry based pull down assay
[18] = target: Mitogen-activated protein kinase kinase kinase 21 (Homo sapiens) (UniProt Q5TCX8); assay: Inhibition of MLK4 in human SKCO1 cells at 1 uM after 4 hrs using biotin labeled DLKSSNILLLEK probe by mass-spectrometric analysis relative to control
[19] = target: NUAK family SNF1-like kinase 2 (Homo sapiens) (UniProt Q9H093); assay: Inhibition of NuaK2 in human SKCO1 cells at 1 uM after 4 hrs using biotin labeled LVAIKSIR probe by mass-spectrometric analysis relative to control
[20] = target: Phosphatidylinositol 4-phosphate 3-kinase C2 domain-containing subunit beta (Homo sapiens) (UniProt O00750); assay: Inhibition of PIK3C2B in human SKCO1 cells at 1 uM after 4 hrs using biotin labeled VIFKCGDDLRQDMLTLQMIR probe by mass-spectrometric analysis relative to control
[21] = target: Serine/threonine-protein kinase Nek1 (Homo sapiens) (UniProt Q96PY6); assay: Inhibition of NEK1 in human SKCO1 cells at 1 uM after 4 hrs using biotin labeled DIKSQNIFLTK probe by mass-spectrometric analysis relative to control

Lysophosphatidylcholine acyltransferase 1 (Homo sapiens), sequence (Q8NF37 whole entry): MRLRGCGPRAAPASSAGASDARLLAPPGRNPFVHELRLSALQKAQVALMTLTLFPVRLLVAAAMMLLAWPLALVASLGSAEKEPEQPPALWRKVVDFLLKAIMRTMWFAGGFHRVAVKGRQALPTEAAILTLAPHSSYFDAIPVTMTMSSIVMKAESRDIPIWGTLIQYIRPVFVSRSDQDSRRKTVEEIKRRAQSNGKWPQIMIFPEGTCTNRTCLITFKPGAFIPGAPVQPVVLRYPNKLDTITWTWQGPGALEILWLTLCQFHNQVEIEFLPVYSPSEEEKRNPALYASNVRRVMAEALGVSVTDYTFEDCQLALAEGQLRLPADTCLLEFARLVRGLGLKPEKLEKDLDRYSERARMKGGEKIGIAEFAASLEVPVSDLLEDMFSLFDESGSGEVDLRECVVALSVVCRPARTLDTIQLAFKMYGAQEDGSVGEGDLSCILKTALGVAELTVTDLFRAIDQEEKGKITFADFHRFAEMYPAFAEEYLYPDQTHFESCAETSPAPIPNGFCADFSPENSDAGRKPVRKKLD
Glutamate--cysteine ligase catalytic subunit (Homo sapiens), sequence (P48506 whole entry): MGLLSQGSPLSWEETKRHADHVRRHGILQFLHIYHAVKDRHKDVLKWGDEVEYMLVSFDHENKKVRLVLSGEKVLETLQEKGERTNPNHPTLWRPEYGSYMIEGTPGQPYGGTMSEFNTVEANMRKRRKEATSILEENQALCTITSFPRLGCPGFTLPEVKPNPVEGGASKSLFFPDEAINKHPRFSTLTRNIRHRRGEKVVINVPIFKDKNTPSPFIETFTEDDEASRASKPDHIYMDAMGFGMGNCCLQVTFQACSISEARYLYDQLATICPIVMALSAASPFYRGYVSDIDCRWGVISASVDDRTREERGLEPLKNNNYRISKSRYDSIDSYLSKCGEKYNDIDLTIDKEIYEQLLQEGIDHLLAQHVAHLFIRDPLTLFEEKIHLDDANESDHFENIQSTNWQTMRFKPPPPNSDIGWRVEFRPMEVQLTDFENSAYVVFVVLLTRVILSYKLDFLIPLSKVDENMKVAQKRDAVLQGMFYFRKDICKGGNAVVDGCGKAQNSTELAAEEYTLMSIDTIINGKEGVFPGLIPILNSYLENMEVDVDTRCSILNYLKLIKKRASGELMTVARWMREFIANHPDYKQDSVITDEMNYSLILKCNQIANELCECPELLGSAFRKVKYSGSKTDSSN
NUAK family SNF1-like kinase 2 (Homo sapiens), sequence (Q9H093 whole entry, the tested form may be a part): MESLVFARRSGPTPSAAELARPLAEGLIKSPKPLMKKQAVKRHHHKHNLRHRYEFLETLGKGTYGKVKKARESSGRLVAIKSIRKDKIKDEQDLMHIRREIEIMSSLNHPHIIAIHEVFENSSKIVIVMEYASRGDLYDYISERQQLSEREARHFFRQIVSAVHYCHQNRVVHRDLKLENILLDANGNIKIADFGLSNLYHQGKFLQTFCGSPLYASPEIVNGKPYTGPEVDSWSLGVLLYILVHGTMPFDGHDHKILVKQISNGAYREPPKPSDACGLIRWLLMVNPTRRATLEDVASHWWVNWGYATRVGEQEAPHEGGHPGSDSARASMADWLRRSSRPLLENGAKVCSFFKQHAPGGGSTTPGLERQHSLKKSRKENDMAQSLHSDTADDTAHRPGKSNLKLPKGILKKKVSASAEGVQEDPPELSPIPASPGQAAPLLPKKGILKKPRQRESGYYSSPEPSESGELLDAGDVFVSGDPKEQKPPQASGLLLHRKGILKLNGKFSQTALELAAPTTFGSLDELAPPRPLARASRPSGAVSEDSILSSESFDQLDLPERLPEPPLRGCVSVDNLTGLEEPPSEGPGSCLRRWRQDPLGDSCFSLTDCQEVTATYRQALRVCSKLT
ATP-dependent 6-phosphofructokinase, liver type (Homo sapiens), sequence (P17858 whole entry): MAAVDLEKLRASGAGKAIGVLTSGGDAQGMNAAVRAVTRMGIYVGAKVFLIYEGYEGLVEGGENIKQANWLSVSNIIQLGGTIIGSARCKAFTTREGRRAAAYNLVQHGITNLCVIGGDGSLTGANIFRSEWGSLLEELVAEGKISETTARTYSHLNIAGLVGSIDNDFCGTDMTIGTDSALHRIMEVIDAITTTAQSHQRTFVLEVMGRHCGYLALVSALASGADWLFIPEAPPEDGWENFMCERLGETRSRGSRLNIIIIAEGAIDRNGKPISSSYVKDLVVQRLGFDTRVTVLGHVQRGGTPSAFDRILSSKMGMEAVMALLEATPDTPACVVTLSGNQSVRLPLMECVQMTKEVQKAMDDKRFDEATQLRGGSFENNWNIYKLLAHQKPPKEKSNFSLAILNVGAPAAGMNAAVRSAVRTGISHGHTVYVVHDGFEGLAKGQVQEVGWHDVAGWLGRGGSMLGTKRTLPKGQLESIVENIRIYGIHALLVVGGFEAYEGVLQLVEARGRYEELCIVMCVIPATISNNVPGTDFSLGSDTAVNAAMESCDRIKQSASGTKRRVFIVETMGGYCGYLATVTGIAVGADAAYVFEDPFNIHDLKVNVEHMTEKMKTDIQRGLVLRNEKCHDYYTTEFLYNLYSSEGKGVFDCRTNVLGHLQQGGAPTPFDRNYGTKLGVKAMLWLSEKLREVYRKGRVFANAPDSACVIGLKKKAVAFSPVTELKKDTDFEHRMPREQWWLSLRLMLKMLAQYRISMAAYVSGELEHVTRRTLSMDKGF
TBC1 domain family member 15 (Homo sapiens), sequence (Q8TC07 whole entry, the tested form may be a part): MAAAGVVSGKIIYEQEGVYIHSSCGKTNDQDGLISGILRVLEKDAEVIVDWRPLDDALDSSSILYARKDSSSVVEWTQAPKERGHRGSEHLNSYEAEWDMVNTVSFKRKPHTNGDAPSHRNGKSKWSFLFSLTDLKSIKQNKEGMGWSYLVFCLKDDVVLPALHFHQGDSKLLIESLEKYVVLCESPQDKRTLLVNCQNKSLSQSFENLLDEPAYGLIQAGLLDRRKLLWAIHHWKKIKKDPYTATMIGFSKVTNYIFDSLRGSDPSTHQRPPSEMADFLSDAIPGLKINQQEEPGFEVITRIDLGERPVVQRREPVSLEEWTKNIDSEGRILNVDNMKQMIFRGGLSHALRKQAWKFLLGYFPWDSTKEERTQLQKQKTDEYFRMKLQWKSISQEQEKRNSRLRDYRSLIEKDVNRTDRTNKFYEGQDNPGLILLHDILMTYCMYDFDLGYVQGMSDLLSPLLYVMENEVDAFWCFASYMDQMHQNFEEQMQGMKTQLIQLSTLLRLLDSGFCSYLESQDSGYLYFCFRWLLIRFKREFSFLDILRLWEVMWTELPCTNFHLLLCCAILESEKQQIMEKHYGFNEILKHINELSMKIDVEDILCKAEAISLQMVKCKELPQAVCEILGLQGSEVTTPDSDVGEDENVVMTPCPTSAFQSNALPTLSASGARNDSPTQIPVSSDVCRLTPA
Interleukin-1 receptor-associated kinase 1 (Homo sapiens), sequence (P51617 whole entry, looked up): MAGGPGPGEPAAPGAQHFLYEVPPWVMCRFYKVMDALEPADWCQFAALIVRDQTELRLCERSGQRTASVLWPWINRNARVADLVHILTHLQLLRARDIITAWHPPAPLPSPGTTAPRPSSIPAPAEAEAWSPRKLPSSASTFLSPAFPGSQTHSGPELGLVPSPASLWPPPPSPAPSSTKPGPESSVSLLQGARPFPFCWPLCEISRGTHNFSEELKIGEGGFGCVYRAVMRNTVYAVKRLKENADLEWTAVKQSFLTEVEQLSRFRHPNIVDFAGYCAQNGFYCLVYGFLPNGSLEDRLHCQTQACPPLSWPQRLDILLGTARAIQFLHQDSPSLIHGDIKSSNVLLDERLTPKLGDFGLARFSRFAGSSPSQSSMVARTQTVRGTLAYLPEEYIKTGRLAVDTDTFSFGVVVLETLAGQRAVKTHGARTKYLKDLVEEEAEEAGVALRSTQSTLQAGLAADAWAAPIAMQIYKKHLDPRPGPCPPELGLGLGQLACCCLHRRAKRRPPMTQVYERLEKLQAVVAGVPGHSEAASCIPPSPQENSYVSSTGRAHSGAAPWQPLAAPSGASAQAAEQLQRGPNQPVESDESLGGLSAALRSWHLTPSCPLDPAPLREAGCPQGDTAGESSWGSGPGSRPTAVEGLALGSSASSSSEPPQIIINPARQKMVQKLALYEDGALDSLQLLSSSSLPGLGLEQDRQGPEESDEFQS
Mitogen-activated protein kinase kinase kinase 21 (Homo sapiens), sequence (Q5TCX8 whole entry): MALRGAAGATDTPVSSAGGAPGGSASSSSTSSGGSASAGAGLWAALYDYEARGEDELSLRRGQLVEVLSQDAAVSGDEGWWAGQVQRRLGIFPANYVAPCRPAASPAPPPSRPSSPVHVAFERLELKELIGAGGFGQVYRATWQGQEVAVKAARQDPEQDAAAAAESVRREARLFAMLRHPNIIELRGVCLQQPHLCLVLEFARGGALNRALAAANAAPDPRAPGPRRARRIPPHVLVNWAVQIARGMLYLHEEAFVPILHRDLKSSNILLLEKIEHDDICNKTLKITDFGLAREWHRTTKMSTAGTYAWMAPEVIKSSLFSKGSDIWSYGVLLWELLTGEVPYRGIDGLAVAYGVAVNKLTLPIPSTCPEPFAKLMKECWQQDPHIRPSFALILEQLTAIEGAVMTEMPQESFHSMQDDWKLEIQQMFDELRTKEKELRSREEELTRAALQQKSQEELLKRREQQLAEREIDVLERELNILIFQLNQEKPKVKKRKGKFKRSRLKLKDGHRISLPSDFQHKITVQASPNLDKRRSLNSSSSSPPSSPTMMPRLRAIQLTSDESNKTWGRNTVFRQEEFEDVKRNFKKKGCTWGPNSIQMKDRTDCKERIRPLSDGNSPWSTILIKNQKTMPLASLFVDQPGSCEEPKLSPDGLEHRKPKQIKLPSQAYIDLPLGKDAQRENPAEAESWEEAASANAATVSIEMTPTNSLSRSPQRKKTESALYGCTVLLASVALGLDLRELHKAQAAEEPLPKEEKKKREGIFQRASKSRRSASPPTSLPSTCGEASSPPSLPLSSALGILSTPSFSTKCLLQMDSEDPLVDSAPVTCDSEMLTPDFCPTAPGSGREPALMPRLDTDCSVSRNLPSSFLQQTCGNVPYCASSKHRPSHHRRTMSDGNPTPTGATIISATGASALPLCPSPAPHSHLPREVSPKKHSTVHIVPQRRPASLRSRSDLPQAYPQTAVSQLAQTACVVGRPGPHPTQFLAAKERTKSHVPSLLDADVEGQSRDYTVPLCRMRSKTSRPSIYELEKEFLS

Activity [1]: Active | Activity [2]: Active | Activity [3]: Active | Activity [4]: Active | Activity [5]: Active | Activity [6]: Active | Activity [7]: Active | Activity [8]: Active | Activity [9]: Active | Activity [10]: Active | Activity [11]: Active | Activity [12]: Active | Activity [13]: Active | Activity [14]: Active | Activity [15]: Active | Activity [16]: Active | Activity [17]: Active
Structure (SMILES): C=CC(=O)Nc1ccccc1Nc1nc(Nc2ccc(N3CCN(CCOCCOCCOCCNC(=O)CCCC[C@@H]4SC[C@@H]5NC(=O)N[C@@H]54)CC3)cc2)ncc1Cl

Structure (SMILES): C=CC(=O)Nc1ccccc1Nc1nc(Nc2ccc(N3CCN(C)CC3)cc2)ncc1Cl
inhibition [18]: -1.1% | inhibition [19]: 53.3%

Structure (SMILES): COc1cc(O)c2c(c1)/C=C/C[C@H](O)[C@H](O)C(=O)/C=C\C[C@H](C)OC2=O
inhibition [20]: 8.3%

Structure (SMILES): C=CC(=O)Nc1ccccc1Oc1nc(Nc2cnn(CCOC)c2)ncc1Cl
inhibition [21]: -7.4%
